From ChEMBL document CHEMBL2176911 (J Med Chem, 2012)
Activity calls are given as the source filed them. The rule behind the calls is not given here.

Tests used:
[1] = molecular target: Homeodomain-interacting protein kinase 2 (Homo sapiens) (UniProt Q9H2X6); test: Inhibition of human recombinant GST-tagged HIPK2 expressed in Escherichia coli at 10 uM after 30 mins
[2] = molecular target: Casein kinase II subunit alpha (Mus musculus, UniProt Q60737); test: Binding affinity to CSNK2A1 in mouse brain homogenate after 3 hrs by competition affinity chromatographic analysis; assay type: tissue-based
Casein kinase II subunit alpha, sequence (Q60737 whole entry): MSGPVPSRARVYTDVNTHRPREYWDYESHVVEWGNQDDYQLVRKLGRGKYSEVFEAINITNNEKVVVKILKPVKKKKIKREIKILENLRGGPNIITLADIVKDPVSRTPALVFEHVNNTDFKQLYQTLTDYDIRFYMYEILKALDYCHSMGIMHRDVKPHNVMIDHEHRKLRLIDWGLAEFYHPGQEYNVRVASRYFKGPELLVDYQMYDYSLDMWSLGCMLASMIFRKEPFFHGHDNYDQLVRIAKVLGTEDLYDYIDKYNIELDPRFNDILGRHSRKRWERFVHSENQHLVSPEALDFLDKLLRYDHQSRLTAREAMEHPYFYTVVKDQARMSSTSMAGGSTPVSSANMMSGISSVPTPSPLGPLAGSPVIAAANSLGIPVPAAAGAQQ
Summary of the method: (§1)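 Mouse brain lysate applied to a KinAffinity matrix of mixed immobilized broad-spectrum kinase inhibitors at highest loading density, with increasing concentrations of free inhibitor added. […] Separate titrations of the immobilized ligands gave BC50 values.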

[3] = system: HT-22; test: Inhibition of GSK3-mediated […] phosphorylation in mouse HT22 cells at 0.01 to 10 uM after 24 hrs by Western blot analysis in presence of MG132; assay type: cell-based
[4] = molecular target: Glycogen synthase kinase-3 alpha (Mus musculus) (UniProt Q2NL51); test: Binding affinity to GSK3alpha in mouse HT22 cell lysate by Western blot analysis; assay type: cell-free; conditions: HT-22
Summary of the method: (§2)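 Bead pull-down from HT22 cell or mouse brain extracts, with ethanolamine beads lacking ligand as control. Specificity was tested by adding excess free inhibitor to the extracts before binding.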

[5] = system: HT-22; test: Downregulation of GSK3 expression in mouse HT22 cells after 4 hrs by Western blot analysis; assay type: functional, cell-based
[6] = molecular target: Dual specificity protein kinase CLK3 (Homo sapiens, UniProt P49761); test: Binding affinity to CLK3
Dual specificity protein kinase CLK3 (Homo sapiens, UniProt P49761), sequence (P49761 whole entry): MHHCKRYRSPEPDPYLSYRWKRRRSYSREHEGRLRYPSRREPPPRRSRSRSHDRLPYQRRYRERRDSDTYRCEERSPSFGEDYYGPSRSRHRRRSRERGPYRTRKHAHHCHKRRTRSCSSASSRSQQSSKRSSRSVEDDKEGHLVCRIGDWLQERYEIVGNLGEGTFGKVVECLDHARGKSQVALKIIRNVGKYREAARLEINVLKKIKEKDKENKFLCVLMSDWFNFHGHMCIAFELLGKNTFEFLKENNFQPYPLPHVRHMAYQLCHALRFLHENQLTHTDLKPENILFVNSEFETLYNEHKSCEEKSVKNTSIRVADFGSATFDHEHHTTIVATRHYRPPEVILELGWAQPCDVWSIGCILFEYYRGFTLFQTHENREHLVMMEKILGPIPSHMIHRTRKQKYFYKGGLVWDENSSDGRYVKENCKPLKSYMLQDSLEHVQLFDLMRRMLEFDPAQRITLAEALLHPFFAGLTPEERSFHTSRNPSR

[7] = molecular target: Dual specificity protein kinase CLK3 (Mus musculus, UniProt O35492); test: Inhibition of mouse recombinant GST-tagged CLK3 expressed in Escherichia coli using GRSRSRSRSRSR as substrate and [gamma33P]ATP after 30 mins by scintillation counting
Dual specificity protein kinase CLK3 (Mus musculus, UniProt O35492), sequence (O35492 whole entry): as the sequence (P49761 whole entry) above, with L55I, R64H, Y83C, P86S, G99A, T484S counted along it
Summary of the method: (§3)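 Panel of purified kinases (recombinant from several species plus native enzymes), each assayed radiometrically over a range of inhibitor concentrations; IC50 in μM calculated from the dose-response curves.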

[8] = molecular target: T1, Dual specificity tyrosine-phosphorylation-regulated kinase 2 (Homo sapiens) (UniProt Q92630); test: Inhibition of human recombinant GST-tagged DYRK2 expressed in Escherichia coli using KKISGRLSPIMTEQ as substrate at 1 uM after 30 mins
T1 sequence (whole entry): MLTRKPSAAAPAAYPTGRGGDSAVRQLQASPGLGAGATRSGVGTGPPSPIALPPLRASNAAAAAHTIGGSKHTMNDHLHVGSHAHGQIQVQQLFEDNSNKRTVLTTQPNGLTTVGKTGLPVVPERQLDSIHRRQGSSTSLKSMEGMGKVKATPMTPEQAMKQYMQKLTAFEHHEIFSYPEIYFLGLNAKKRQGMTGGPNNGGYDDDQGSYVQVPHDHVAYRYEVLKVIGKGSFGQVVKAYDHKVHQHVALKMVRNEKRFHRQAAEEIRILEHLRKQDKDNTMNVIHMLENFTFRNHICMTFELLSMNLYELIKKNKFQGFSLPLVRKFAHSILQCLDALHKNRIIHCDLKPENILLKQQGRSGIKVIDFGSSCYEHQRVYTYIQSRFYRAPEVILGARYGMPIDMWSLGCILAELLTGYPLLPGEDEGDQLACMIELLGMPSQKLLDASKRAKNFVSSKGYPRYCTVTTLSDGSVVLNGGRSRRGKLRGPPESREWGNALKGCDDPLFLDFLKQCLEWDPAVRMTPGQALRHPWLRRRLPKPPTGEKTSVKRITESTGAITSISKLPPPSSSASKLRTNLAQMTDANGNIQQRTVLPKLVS

[9] = system: Brain; test: Toxicity against CD Sprague-Dawley rat brain expressing human APP at 0.03 to 3 uM after 3 hrs by fluorescence microscopic analysis; assay type: tissue-based; conditions: in vivo
[10] = molecular target: Casein kinase II subunit alpha' (Mus musculus) (UniProt O54833); test: Binding affinity to CK2 alpha' subunit in mouse brain homogenate by Western blot analysis; assay type: tissue-based; summary of the method: as §2
[11] = Binding affinity to casein kinase 2
[12] = molecular target: Casein kinase II (Homo sapiens, UniProt P19784+P67870+P68400); test: Inhibition of human recombinant CK2 using RRREDEESDDEE as substrate and [gamma33P]ATP after 30 mins by scintillation counting; assay type: protein-complex assay
Summary of the method: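 Purified recombinant kinase from a 26-enzyme panel, with inhibitor tested at various concentrations. IC50 in μM calculated from dose–response curves.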

[13] = molecular target: Dual specificity tyrosine-phosphorylation-regulated kinase 1A (Mus musculus) (UniProt Q61214); test: Inhibition of DYRK1A in mouse HT22 cells at 10 uM after 4 hrs; assay type: cell-based; conditions: HT-22
[14] = molecular target: Serine/threonine-protein kinase pim-3 (Homo sapiens) (UniProt Q86V86); test: Inhibition of human recombinant His6-tagged PIM3 expressed in Sf21 cells using RSRHSSYPAGT as substrate at 10 uM after 30 mins
[15] = molecular target: Mitogen-activated protein kinase 1 (Rattus norvegicus, UniProt P63086); test: Inhibition of rat recombinant ERK2 using Ets1 as substrate and [gamma33P]ATP as substrate after 30 mins by scintillation counting; summary of the method: as §3
Mitogen-activated protein kinase 1, sequence (P63086 whole entry): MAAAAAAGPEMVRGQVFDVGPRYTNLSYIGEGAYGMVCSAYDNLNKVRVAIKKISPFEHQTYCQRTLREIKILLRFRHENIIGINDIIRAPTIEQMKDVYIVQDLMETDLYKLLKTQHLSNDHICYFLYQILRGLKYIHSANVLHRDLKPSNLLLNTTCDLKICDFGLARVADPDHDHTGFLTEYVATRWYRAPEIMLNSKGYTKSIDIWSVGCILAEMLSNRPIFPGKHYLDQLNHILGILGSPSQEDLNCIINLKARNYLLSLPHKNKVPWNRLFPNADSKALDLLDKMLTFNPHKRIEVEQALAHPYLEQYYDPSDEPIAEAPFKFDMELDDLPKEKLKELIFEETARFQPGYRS

[16] = system: HT-22; test: Inhibition of GSK3 in mouse HT22 cells at 10 uM after 4 hrs; assay type: cell-based
[17] = molecular target: Homeodomain-interacting protein kinase 3 (Homo sapiens, UniProt Q9H422); test: Binding affinity to HIPK3
Homeodomain-interacting protein kinase 3, sequence (Q9H422 whole entry): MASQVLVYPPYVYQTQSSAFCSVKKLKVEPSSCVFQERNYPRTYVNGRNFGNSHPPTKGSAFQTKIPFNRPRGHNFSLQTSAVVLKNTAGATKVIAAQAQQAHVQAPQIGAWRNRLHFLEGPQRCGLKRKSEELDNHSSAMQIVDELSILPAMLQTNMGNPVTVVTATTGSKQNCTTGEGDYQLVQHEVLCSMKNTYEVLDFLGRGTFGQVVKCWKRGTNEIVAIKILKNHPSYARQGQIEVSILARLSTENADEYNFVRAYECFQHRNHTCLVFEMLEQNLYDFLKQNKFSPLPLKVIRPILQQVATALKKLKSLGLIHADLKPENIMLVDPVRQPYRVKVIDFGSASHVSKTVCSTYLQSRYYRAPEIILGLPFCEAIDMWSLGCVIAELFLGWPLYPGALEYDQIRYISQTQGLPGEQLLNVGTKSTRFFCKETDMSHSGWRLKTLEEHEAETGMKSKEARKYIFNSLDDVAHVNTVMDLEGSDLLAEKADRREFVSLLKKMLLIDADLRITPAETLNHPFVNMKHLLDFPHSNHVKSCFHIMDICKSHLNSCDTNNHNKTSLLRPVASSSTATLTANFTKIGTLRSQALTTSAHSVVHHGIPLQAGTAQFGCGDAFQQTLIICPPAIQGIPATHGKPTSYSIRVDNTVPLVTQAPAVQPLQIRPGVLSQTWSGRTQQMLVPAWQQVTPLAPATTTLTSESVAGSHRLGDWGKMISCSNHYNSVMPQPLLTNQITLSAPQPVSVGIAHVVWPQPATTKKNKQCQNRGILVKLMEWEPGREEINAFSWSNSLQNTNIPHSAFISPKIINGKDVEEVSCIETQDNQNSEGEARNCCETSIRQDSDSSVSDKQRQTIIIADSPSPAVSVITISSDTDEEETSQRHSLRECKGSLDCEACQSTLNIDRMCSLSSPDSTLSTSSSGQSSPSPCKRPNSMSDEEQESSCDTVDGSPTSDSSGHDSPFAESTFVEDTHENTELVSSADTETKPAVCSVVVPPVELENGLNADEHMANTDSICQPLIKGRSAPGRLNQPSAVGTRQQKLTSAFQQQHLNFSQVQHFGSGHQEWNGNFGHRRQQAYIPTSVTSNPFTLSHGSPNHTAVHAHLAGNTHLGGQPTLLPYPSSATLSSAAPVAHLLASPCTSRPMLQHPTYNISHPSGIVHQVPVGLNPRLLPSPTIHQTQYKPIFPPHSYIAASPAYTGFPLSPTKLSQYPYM

[18] = molecular target: Dual specificity tyrosine-phosphorylation-regulated kinase 1A (Homo sapiens) (UniProt Q13627); test: Inhibition of human recombinant GST-tagged DYRK1A expressed in Escherichia coli using KKISGRLSPIMTEQ as substrate at 10 uM after 30 mins
[19] = Inhibition of starfish CDK1/cyclin B using histone H1 as substrate and [gamma33P]ATP after 30 mins by scintillation counting; set-up: species or system Asteroidea; summary of the method: as §3
[20] = Inhibition of CK2 at 1 uM after 30 mins
[21] = molecular target: Dual specificity tyrosine-phosphorylation-regulated kinase 1A (Mus musculus) (UniProt Q61214); test: Binding affinity to DYRK1A in mouse brain homogenate by Western blot analysis; assay type: tissue-based; summary of the method: as §2
[22] = molecular target: Protein VAC14 homolog (Mus musculus) (UniProt Q80WQ2); test: Binding affinity to VAC14 in mouse HT22 cell lysate by Western blot analysis; assay type: cell-free; conditions: HT-22; summary of the method: as §2
Protein VAC14 homolog (Mus musculus), sequence (Q80WQ2 whole entry): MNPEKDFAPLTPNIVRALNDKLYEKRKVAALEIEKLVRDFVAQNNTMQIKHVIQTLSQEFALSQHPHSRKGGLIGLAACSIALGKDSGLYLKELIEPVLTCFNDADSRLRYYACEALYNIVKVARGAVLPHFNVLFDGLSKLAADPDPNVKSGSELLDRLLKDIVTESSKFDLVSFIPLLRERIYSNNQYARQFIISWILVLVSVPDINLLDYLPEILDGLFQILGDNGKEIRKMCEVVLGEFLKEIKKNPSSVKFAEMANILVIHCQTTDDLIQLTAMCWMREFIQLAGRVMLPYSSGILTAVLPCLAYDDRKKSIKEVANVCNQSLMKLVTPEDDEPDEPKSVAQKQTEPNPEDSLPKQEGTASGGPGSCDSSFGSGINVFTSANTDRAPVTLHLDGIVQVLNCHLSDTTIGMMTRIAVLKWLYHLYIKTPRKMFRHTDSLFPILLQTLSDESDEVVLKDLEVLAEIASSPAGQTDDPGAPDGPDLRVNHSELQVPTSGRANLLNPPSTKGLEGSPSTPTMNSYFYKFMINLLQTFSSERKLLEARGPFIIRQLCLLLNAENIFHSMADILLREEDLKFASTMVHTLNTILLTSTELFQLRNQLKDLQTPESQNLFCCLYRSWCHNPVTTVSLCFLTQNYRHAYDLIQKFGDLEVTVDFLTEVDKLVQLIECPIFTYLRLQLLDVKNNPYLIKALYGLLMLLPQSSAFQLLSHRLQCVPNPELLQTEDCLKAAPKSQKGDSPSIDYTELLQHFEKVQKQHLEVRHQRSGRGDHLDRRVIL

[23] = molecular target: Dual specificity tyrosine-phosphorylation-regulated kinase 1A (Mus musculus, UniProt Q61214); test: Binding affinity to DYRK1A in mouse brain homogenate after 3 hrs by competition affinity chromatographic analysis; assay type: tissue-based; summary of the method: as §1

Homeodomain-interacting protein kinase 2 (Homo sapiens), sequence (Q9H2X6 whole entry, looked up): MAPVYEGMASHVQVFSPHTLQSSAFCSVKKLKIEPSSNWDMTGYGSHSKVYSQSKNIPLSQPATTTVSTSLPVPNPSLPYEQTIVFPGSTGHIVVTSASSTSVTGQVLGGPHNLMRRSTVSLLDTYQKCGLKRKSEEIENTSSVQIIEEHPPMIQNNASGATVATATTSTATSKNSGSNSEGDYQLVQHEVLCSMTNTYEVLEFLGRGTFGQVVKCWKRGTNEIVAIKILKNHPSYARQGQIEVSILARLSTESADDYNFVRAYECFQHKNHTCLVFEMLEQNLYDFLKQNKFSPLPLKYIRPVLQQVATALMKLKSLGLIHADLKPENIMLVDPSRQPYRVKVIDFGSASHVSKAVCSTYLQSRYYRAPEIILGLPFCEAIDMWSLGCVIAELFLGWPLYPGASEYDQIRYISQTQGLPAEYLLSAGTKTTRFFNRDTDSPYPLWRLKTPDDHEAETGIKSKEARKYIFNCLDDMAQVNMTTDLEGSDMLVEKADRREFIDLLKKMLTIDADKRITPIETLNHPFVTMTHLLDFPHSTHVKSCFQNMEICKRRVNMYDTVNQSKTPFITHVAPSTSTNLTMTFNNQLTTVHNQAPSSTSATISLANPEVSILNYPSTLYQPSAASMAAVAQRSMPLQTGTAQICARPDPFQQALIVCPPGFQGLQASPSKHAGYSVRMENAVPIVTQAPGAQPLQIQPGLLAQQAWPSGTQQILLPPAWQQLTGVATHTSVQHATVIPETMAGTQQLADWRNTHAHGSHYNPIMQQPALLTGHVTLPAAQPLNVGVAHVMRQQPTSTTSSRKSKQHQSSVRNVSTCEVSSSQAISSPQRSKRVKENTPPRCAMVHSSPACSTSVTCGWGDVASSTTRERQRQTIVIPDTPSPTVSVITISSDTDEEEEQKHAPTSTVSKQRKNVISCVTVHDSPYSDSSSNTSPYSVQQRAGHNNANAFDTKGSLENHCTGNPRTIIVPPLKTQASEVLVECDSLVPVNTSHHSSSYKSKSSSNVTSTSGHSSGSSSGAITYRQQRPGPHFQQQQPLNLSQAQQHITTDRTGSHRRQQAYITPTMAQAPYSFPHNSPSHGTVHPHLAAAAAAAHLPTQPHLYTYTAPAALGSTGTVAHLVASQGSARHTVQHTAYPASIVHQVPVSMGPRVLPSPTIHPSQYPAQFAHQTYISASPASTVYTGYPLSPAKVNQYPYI

O=C1NC(Nc2ccccc2)=N/C1=C\c1ccc2c(c1)OCO2
inhibition [1]: Active | Kd(free) [2]: 0.326 µM | inhibition [3]: inactive | Activity [4]: Active | Activity [5]: inactive | Kd [6]: 1.1 µM | IC50 [7]: > 10 µM | inhibition [8]: Active | Activity [9]: Non-toxic | Activity [10]: Active | Activity [11]: Active | IC50 [12]: 0.32 µM | inhibition [13]: Active | inhibition [14]: Active | IC50 [15]: > 30 µM | inhibition [16]: inactive | Kd [17]: 0.23 µM | inhibition [18]: Active | IC50 [19]: > 30 µM | inhibition [20]: Active | Activity [21]: Active | Activity [22]: Active | Kd(free) [23]: 0.065 µM
